According to ChEMBL document CHEMBL1123757, “Selective thromboxane synthetase inhibitors and antihypertensive agents. New derivatives of 4-hydrazino-5H-pyridazino[4,5-b]indole, 4-hydrazinopyridazino[4,5-a]indole, and related compounds” (J Med Chem, 1987):

Assays:
Rattus norvegicus [1] = test: Antihypertensive activity in spontaneously hypertensive rats (SHR) measured by percentage fall in arterial pressure (AP) at 25 mg/kg administered perorally at 3 h; type: functional, Artery; settings: route oral
Outline: (§1)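 Oral dosing at 2.5 mL/kg to unanesthetized male and female Okamoto-strain SHR (8 weeks old, 300–350 g, systolic pressure ≥190 mmHg, heart rate 400–650 beats/min), five per dose. Vehicle was normal saline or saline with 0.2% (carboxymethyl)cellulose and 1.0% Tween 80. AP measured on the tail by mechanical transduction at set times; expressed as percentage fall from control.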

Rattus norvegicus [2] = test: Antihypertensive activity in spontaneously hypertensive rats (SHR) measured by percentage fall in arterial pressure (AP) at 25 mg/kg administered perorally at 5 h; type: functional, Artery; settings: route oral; outline: as §1
Rattus norvegicus [3] = test: Antihypertensive activity in spontaneously hypertensive rats (SHR) measured by percentage fall in arterial pressure (AP) at 5 mg/kg administered intraperitoneally at 1 h; type: functional, Artery; settings: route intraperitoneal
Outline: (§2)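 Unanesthetized Okamoto-strain SHR, male and female, 8 weeks old, 300–350 g, systolic pressure ≥190 mmHg, heart rate 400–650 beats/min; five animals per dose. Given ip at 2.5 mL/kg, dissolved or suspended in normal saline or saline with 0.2% (carboxymethyl)cellulose and 1.0% Tween 80. Tail AP and CR recorded by mechanical transduction at set times; reported as percentage fall from control.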

Rattus norvegicus [4] = test: Antihypertensive activity in spontaneously hypertensive rats (SHR) measured by percentage fall in arterial pressure (AP) at 5 mg/kg administered intraperitoneally at 24 h; type: functional, Artery; settings: route intraperitoneal; outline: as §2
Rattus norvegicus [5] = test: Antihypertensive activity in spontaneously hypertensive rats (SHR) measured by percentage fall in arterial pressure (AP) at 5 mg/kg administered intraperitoneally at 5 h; type: functional, Artery; settings: route intraperitoneal; outline: as §2
Rattus norvegicus [6] = test: Antihypertensive activity in spontaneously hypertensive rats (SHR) measured by percentage fall in arterial pressure (AP) at 25 mg/kg administered intraperitoneally at 5 h; type: functional, Artery; settings: route intraperitoneal; outline: as §2
Rattus norvegicus [7] = test: Antihypertensive activity in spontaneously hypertensive rats (SHR) measured by percentage fall in arterial pressure (AP) at 25 mg/kg administered perorally at 1 h; type: functional, Artery; settings: route oral; outline: as §1
Rattus norvegicus [8] = test: Antihypertensive activity in spontaneously hypertensive rats (SHR) measured by percentage fall in cardiac rhythm (CR) at 1 mg/kg administered intraperitoneally at 3 h; type: functional, Heart; settings: route intraperitoneal; outline: as §2
Rattus norvegicus [9] = test: Antihypertensive activity in spontaneously hypertensive rats (SHR) measured by percentage fall in cardiac rhythm (CR) at 1 mg/kg administered intraperitoneally at 5 h; type: functional, Heart; settings: route intraperitoneal; outline: as §2
Rattus norvegicus [10] = test: Antihypertensive activity in spontaneously hypertensive rats (SHR) measured by percentage fall in cardiac rhythm (CR) at 25 mg/kg administered intraperitoneally at 1 h; type: functional, Heart; settings: route intraperitoneal; outline: as §2
Rattus norvegicus [11] = test: Antihypertensive activity in spontaneously hypertensive rats (SHR) measured by percentage fall in cardiac rhythm (CR) at 25 mg/kg administered perorally at 3 h; type: functional, Heart; settings: route oral
Outline: (§3)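 Conscious SHR (Okamoto strain), 8 weeks old, male and female, 300–350 g, systolic BP ≥190 mmHg, CR 400–650 beats/min. Given ip or po at 2.5 mL/kg in normal saline or saline with 0.2% (carboxymethyl)cellulose and 1.0% Tween 80. Tail AP and CR recorded by mechanical transduction at 1, 3, 5 and 24 h, five animals per dose. Effect expressed as % fall versus control.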

Rattus norvegicus [12] = test: Antihypertensive activity in spontaneously hypertensive rats (SHR) measured by percentage fall in cardiac rhythm (CR) at 25 mg/kg administered perorally at 5 h; type: functional, Heart; settings: route oral; outline: as §3
Rattus norvegicus [13] = test: Antihypertensive activity in spontaneously hypertensive rats (SHR) measured by percentage fall in cardiac rhythm (CR) at 5 mg/kg administered intraperitoneally at 1 h; type: functional, Heart; settings: route intraperitoneal; outline: as §3
Rattus norvegicus [14] = test: Antihypertensive activity in spontaneously hypertensive rats (SHR) measured by percentage fall in cardiac rhythm (CR) at 5 mg/kg administered intraperitoneally at 24 h; type: functional, Heart; settings: route intraperitoneal; outline: as §3
Rattus norvegicus [15] = test: Antihypertensive activity in spontaneously hypertensive rats (SHR) measured by percentage fall in cardiac rhythm (CR) at 5 mg/kg administered intraperitoneally at 3 h; type: functional, Heart; settings: route intraperitoneal; outline: as §3
Rattus norvegicus [16] = test: Antihypertensive activity in spontaneously hypertensive rats (SHR) measured by percentage fall in cardiac rhythm (CR) at 5 mg/kg administered intraperitoneally at 5 h; type: functional, Heart; settings: route intraperitoneal; outline: as §3
Rattus norvegicus [17] = test: Antihypertensive activity in spontaneously hypertensive rats (SHR) measured by percentage fall in cardiac rhythm (CR) at 1 mg/kg administered intraperitoneally at 1 h; type: functional, Heart; settings: route intraperitoneal; outline: as §2
Rattus norvegicus [18] = test: Antihypertensive activity in spontaneously hypertensive rats (SHR) measured by percentage fall in cardiac rhythm (CR) at 25 mg/kg administered intraperitoneally at 24 h; type: functional, Heart; settings: route intraperitoneal; outline: as §2
Rattus norvegicus [19] = test: Antihypertensive activity in spontaneously hypertensive rats (SHR) measured by percentage fall in cardiac rhythm (CR) at 25 mg/kg administered intraperitoneally at 3 h; type: functional, Heart; settings: route intraperitoneal; outline: as §2
Rattus norvegicus [20] = test: Antihypertensive activity in spontaneously hypertensive rats (SHR) measured by percentage fall in cardiac rhythm (CR) at 25 mg/kg administered intraperitoneally at 5 h; type: functional, Heart; settings: route intraperitoneal; outline: as §3
Rattus norvegicus [21] = test: Antihypertensive activity in spontaneously hypertensive rats (SHR) measured by percentage fall in cardiac rhythm (CR) at 25 mg/kg administered perorally at 1 h; type: functional, Heart; settings: route oral; outline: as §3
Rattus norvegicus [22] = test: Antihypertensive activity in spontaneously hypertensive rats (SHR) measured by percentage fall in arterial pressure (AP) at 1 mg/kg administered intraperitoneally at 3 h; type: functional, Artery; settings: route intraperitoneal; outline: as §2
Rattus norvegicus [23] = test: Antihypertensive activity in spontaneously hypertensive rats (SHR) measured by percentage fall in arterial pressure (AP) at 25 mg/kg administered intraperitoneally at 1 h; type: functional, Artery; settings: route intraperitoneal; outline: as §2
Rattus norvegicus [24] = test: Antihypertensive activity in spontaneously hypertensive rats (SHR) measured by percentage fall in arterial pressure (AP) at 25 mg/kg administered intraperitoneally at 24 h; type: functional, Artery; settings: route intraperitoneal; outline: as §2
Rattus norvegicus [25] = test: Antihypertensive activity in spontaneously hypertensive rats (SHR) measured by percentage fall in arterial pressure (AP) at 25 mg/kg administered intraperitoneally at 3 h; type: functional, Artery; settings: route intraperitoneal; outline: as §2
Rattus norvegicus [26] = test: Antihypertensive activity in spontaneously hypertensive rats (SHR) measured by percentage fall in arterial pressure (AP) at 5 mg/kg administered intraperitoneally at 3 h; type: functional, Artery; settings: route intraperitoneal; outline: as §2
Cavia porcellus [27] = test: Effect on thromboxane synthetase activity on ex vivo platelet aggregation induced by PGE-2 at 50 mg/kg expressed as percent increase; type: functional
Outline: (§4)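 Fasted male or female guinea pigs (250–300 g, five per group) dosed orally in normal saline or saline with 0.2% (carboxymethyl)cellulose/1.0% Tween 80; controls given vehicle. Under ether, cardiac blood collected into 3.8% citrate. PRP adjusted to […] and aggregation induced by ADP (second wave) or AA, read by absorbance aggregometry. PGE2 and TXB2 measured by RIA.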

Cavia porcellus [28] = test: Effect on thromboxane synthetase activity on ex vivo platelet aggregation induced by PGE-2 at 100 mg/kg expressed as percent increase; type: functional; outline: as §4
[29] = Effect on thromboxane synthetase activity on in vitro platelet aggregation induced by AA at 10e -5 M expressed as percent increase in PGE-2; type: functional, Homo sapiens
Outline: (§5)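 Human citrated PRP adjusted to 200 000 […], compound at 10^-5 M final in saline/10% ethylene glycol, incubated at 37 °C. Aggregation induced with arachidonic acid 0.6 mM and read by Born absorbance aggregometry. PGE2 and TXB2 in the aggregated samples measured by radioimmunoassay. n = 5.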

[30] = Effect on PGI-2 release from rat aortic tissue at a final concentration of 10e -4 for an incubation time of 10 minutes; type: functional
Outline: (§6)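 Female Wistar rats (200–220 g) received heparin 200 IU/kg ip and were killed 10 min later. Aortic pieces of about 25 mm² were washed in ice-cold oxygenated Krebs–Henseleit buffer, then incubated in 1 mL buffer at 37 °C. Compound at 10^-4 M final was added 10 min before tissue transfer. PGI2 release was read as antiaggregatory activity of the incubate on ADP (2×10^-6 M)-induced human PRP aggregation and by 6-keto-PGF1α RIA. n = 4.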

[31] = Effect on PGI-2 release from rat aortic tissue at a final concentration of 10e -4 for an incubation time of 25 minutes; type: functional; outline: as §6
[32] = Effect on PGI-2 release from rat aortic tissue at a final concentration of 10e -4 for an incubation time of 30 minutes; type: functional; outline: as §6
[33] = Effect on PGI-2 release from rat aortic tissue at a final concentration of 10e -4 for an incubation time of 35 minutes; type: functional; outline: as §6
[34] = target: T1, Thromboxane-A synthase (Homo sapiens) (UniProt P24557); test: Effect on thromboxane synthetase activity on ex vivo platelet aggregation induced by TXB2 at 100 mg/kg expressed as percent increase; type: functional, organism-based; parameters: dose 100 mg/kg; settings: Cavia porcellus; outline: as §4
T1 sequence (whole entry): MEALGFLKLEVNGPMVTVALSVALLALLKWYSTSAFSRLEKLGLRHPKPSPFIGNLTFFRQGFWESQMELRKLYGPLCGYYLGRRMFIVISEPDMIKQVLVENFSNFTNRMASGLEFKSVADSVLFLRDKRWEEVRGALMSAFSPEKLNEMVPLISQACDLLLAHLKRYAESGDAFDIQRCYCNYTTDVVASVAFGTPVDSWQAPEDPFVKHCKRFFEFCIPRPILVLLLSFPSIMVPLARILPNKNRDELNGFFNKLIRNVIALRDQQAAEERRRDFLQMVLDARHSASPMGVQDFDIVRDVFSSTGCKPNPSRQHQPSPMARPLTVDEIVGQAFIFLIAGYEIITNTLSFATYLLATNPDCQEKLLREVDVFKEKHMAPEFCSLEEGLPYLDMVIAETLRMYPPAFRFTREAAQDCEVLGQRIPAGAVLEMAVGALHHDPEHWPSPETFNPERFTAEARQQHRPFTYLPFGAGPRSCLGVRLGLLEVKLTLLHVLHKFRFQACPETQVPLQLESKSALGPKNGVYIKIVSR

[35] = target: T1, Thromboxane-A synthase (Homo sapiens); test: Effect on thromboxane synthetase activity on ex vivo platelet aggregation induced by TXB2 at 50 mg/kg expressed as percent increase; type: functional, organism-based; parameters: dose 50 mg/kg; settings: Cavia porcellus; outline: as §4
[36] = target: T1, Thromboxane-A synthase (Homo sapiens); test: Effect on thromboxane synthetase activity on in vitro platelet aggregation induced by AA at 10e -5 M expressed as percent […] in TXB2; type: functional; outline: as §5

Br.Br.NNc1[nH]ncc2c3cc(O)ccc3nc1-2
Decrease in AP (Rattus norvegicus [1]): 27%
Decrease in AP (Rattus norvegicus [2]): 8%
Decrease in AP (Rattus norvegicus [3]): 27%
Decrease in AP (Rattus norvegicus [4]): 6%
Decrease in AP (Rattus norvegicus [5]): 10%
Decrease in AP (Rattus norvegicus [6]): 63%
Decrease in AP (Rattus norvegicus [7]): 29%
Decrease in CR (Rattus norvegicus [8]): 13%
Decrease in CR (Rattus norvegicus [9]): 19%
Decrease in CR (Rattus norvegicus [10]): 19%
Decrease in CR (Rattus norvegicus [11]): 24%
Decrease in CR (Rattus norvegicus [12]): 8%
Decrease in CR (Rattus norvegicus [13]): 64%
Decrease in CR (Rattus norvegicus [14]): 28%
Decrease in CR (Rattus norvegicus [15]): 30%
Decrease in CR (Rattus norvegicus [16]): 24%
Decrease in CR (Rattus norvegicus [17]): 22%
Decrease in CR (Rattus norvegicus [18]): 18%
Decrease in CR (Rattus norvegicus [19]): 16%
Decrease in CR (Rattus norvegicus [20]): 44%
Decrease in CR (Rattus norvegicus [21]): 17%
Decrease in AP (Rattus norvegicus [22]): -6%
Decrease in AP (Rattus norvegicus [23]): 70%
Decrease in AP (Rattus norvegicus [24]): 28%
Decrease in AP (Rattus norvegicus [25]): 67%
Decrease in AP (Rattus norvegicus [26]): 16%

CC(=O)Oc1ccccc1C(=O)O [ASPIRIN]
Increase (Cavia porcellus [27]): 0%
Increase (Cavia porcellus [28]): 0%
Increase [29]: 0%
Inhibition [30]: 80%
Inhibition [31]: 80%
Inhibition [32]: 80%
Inhibition [33]: 80%
inhibition [34]: 100%
inhibition [35]: 100%
inhibition [36]: 100%
